What is called pIC50 is the IC50 on a negative log10 scale, so that one unit is a factor of ten.

Structures are written as SMILES. pIC50: −log10 of the molar value.

Consider seven compounds from ChEMBL document CHEMBL2163200, “Synthesis, biological evaluation, and structure-activity relationships of novel substituted N-phenyl ureidobenzenesulfonate derivatives blocking cell cycle progression in S-phase and inducing DNA double-strand breaks” (J Med Chem, 2012).

Assay [1] has as its system Jurkat. As to the kind of experiment: Cell cycle arrest in human Jurkat E6-1 cells assessed as accumulation at G2/M phase at 10 uM after 24 hrs by FACS flow cytometry. Format: functional. The procedure, abridged: (§1)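 Jurkat E6 cells cultured in RPMI 1640 with 10% FBS at 37 °C, 5% CO2. Compounds serially diluted in medium, starting 50% above the M21 IC50. 4.0 × 10^5 cells were exposed for 24 h. Cells were washed with PBS, chicken red blood cells added as internal standard, and fixed in ice-cold EtOH. After 1 h on ice in PBS with 1 μg/mL DAPI, phase distribution was read by flow cytometry. DMSO-treated cells served as control.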

In another assay the test system is MCF7. As to the kind of experiment: Cytotoxicity against human MCF7 cells after 48 hrs by SRB assay. Format: functional, cell-based. Conditions: MCF7, 48 h. The procedure, abridged: (§2)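 NCI sulforhodamine B protocol. Cells were grown in high-glucose DMEM with 5% FBS and seeded per well at 4 × 10^3 (HT-29), 3.5 × 10^3 (M21) or 3 × 10^3 (MCF-7), then allowed 24 h to attach. Serial dilutions from 200 μM to 780 nM final were applied in DMSO <0.5% for 48 h. Cells were fixed with cold TCA (10% final) and stained with SRB, with absorbance read at 530–568 nm. Growth inhibition was computed against day-0 plates, giving the 50% inhibitory concentration. At least two experiments in triplicate, CV <10%.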
Background: In SRB staining, fixed cells bind dye roughly in proportion to their protein.

The test system of assay [2] is Jurkat. As to the kind of experiment: Cell cycle arrest in human Jurkat E6-1 cells assessed as accumulation at S phase at 10 uM after 24 hrs by FACS flow cytometry. It is filed as functional. The procedure, abridged:
(§3)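 Jurkat E6 cells grown in RPMI 1640 with 10% FBS at 37 °C, 5% CO2. Compounds were serially diluted in medium starting 50% above the M21 IC50. 4.0 × 10^5 cells were exposed for 24 h, then washed and spiked with chicken red blood cells as internal standard. Cells were fixed in ice-cold ethanol, stained with 1 μg/mL DAPI on ice for 1 h, and phase distribution was read by flow cytometry. The control was 0.5% DMSO.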
In general terms: A flow cytometer gives signals particle by particle.

The next assay deals with M21. Kind of assay: Cytotoxicity against human M21 cells after 48 hrs by SRB assay. As to conditions: M21, 48 h. Format: functional, cell-based. The procedure, abridged: as §2
For another assay, the system named is HT-29. Kind of assay: Cytotoxicity against human HT-29 cells after 48 hrs by SRB assay. As to conditions: HT-29, 48 h. It is filed as functional, cell-based. The procedure, abridged: as §2
Assay [3] concerns Jurkat. Kind of assay: Cell cycle arrest in human Jurkat E6-1 cells assessed as accumulation at G0/G1 phase at 10 uM after 24 hrs by FACS flow cytometry. Format: functional. The method in brief: as §1
Assay [4] deals with Jurkat. Kind of assay: Cell cycle arrest in human Jurkat E6-1 cells assessed as accumulation at G0/G1 phase at 64 uM after 24 hrs by FACS flow cytometry. Format: functional. The method in brief:
as §1

Assay [5] deals with Jurkat. As to the kind of experiment: Cell cycle arrest in human Jurkat E6-1 cells assessed as accumulation at S phase at 64 uM after 24 hrs by FACS flow cytometry. It is filed as functional. The method in brief: (§4)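 Jurkat E6 T-lymphoblasts in RPMI 1640 with 10% FBS, 37 °C, 5% CO2. […] Chicken red blood cells were added as internal standard. Cells were fixed in ice-cold EtOH and stained with 1 μg/mL DAPI on ice for 1 h before flow cytometry of phase distribution. Vehicle control was 0.5% DMSO.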

The test system of assay [6] is Jurkat. Kind of assay: Cell cycle arrest in human Jurkat E6-1 cells assessed as accumulation at G2/M phase at 64 uM after 24 hrs by FACS flow cytometry. Format: functional. The procedure, abridged:
as §3

Assay [7] concerns Jurkat. Kind of assay: Cell cycle arrest in human Jurkat E6-1 cells assessed as accumulation at S phase at 48 uM after 24 hrs by FACS flow cytometry. Format: functional. The method in brief:
as §4

Assay [8] relates to Jurkat. As to the kind of experiment: Cell cycle arrest in human Jurkat E6-1 cells assessed as accumulation at G0/G1 phase at 48 uM after 24 hrs by FACS flow cytometry. Format: functional. The procedure, abridged:
as §1

Assay [9] deals with Jurkat. As to the kind of experiment: Cell cycle arrest in human Jurkat E6-1 cells assessed as accumulation at G2/M phase at 48 uM after 24 hrs by FACS flow cytometry. Format: functional. The method in brief: as §3
The subject of assay [10] is Jurkat. Kind of assay: Cell cycle arrest in human Jurkat E6-1 cells assessed as accumulation at G0/G1 phase at 57 uM after 24 hrs by FACS flow cytometry. It is filed as functional. The procedure, abridged:
as §1

For assay [11], the system named is Jurkat. Kind of assay: Cell cycle arrest in human Jurkat E6-1 cells assessed as accumulation at G2/M phase at 57 uM after 24 hrs by FACS flow cytometry. It is filed as functional. The procedure, abridged: as §3
The test system of assay [12] is Jurkat. Kind of assay: Cell cycle arrest in human Jurkat E6-1 cells assessed as accumulation at S phase at 57 uM after 24 hrs by FACS flow cytometry. It is filed as functional. The method in brief:
as §4

Assay [13] relates to Jurkat. Kind of assay: Cell cycle arrest in human Jurkat E6-1 cells assessed as accumulation at G2/M phase at 16 uM after 24 hrs by FACS flow cytometry. Format: functional. The procedure, abridged:
as §1

Assay [14] relates to Jurkat. Kind of assay: Cell cycle arrest in human Jurkat E6-1 cells assessed as accumulation at G0/G1 phase at 16 uM after 24 hrs by FACS flow cytometry. Format: functional. The method in brief:
as §1

The subject of assay [15] is Jurkat. Kind of assay: Cell cycle arrest in human Jurkat E6-1 cells assessed as accumulation at S phase at 16 uM after 24 hrs by FACS flow cytometry. Format: functional. The procedure, abridged:
as §3

Assay [16] relates to Jurkat. Kind of assay: Cell cycle arrest in human Jurkat E6-1 cells assessed as accumulation at G0/G1 phase at 28 uM after 24 hrs by FACS flow cytometry. It is filed as functional. The procedure, abridged:
as §1

The test system of assay [17] is Jurkat. As to the kind of experiment: Cell cycle arrest in human Jurkat E6-1 cells assessed as accumulation at S phase at 28 uM after 24 hrs by FACS flow cytometry. It is filed as functional. The procedure, abridged:
as §4

Assay [18] concerns Jurkat. As to the kind of experiment: Cell cycle arrest in human Jurkat E6-1 cells assessed as accumulation at G2/M phase at 28 uM after 24 hrs by FACS flow cytometry. It is filed as functional. The procedure, abridged: as §3
In assay [19] the test system is Jurkat. As to the kind of experiment: Cell cycle arrest in human Jurkat E6-1 cells assessed as accumulation at S phase at 14 uM after 24 hrs by FACS flow cytometry. Format: functional. The procedure, abridged: as §3
In assay [20] the test system is Jurkat. As to the kind of experiment: Cell cycle arrest in human Jurkat E6-1 cells assessed as accumulation at G0/G1 phase at 14 uM after 24 hrs by FACS flow cytometry. Format: functional. The procedure, abridged:
as §1

The subject of assay [21] is Jurkat. Kind of assay: Cell cycle arrest in human Jurkat E6-1 cells assessed as accumulation at G2/M phase at 14 uM after 24 hrs by FACS flow cytometry. It is filed as functional. The method in brief:
as §1

As for `CCCc1ccccc1NS(=O)(=O)c1cccc(NC(=O)NCCCl)c1`, the figures for the Activity with Jurkat [1], with Jurkat [2] and in the assay on Jurkat [3] were 19%, 39% and 42%, respectively. Besides, the pIC50 in the assay with MCF7 was 4.80; with M21, 4.77; with HT-29, 4.82.
Turning to `CCc1ccccc1NS(=O)(=O)c1cccc(NC(=O)NCCCl)c1`, the Activity is listed as 46% in the assay with Jurkat [4], 42% with Jurkat [5] and 12% in the assay on Jurkat [6]. For the same compound, the negative logarithm of the IC50 (pIC50) in the assay with MCF7 is 4.34; in the assay with M21, 4.19; in the assay with HT-29 it was 4.32.
`Cc1ccccc1NS(=O)(=O)c1ccc(NC(=O)NCCCl)cc1`: the Activity with Jurkat [7] is on record as 35%; with Jurkat [8], 45%; with Jurkat [9], 20%. Besides, the pIC50 in the assay with M21 is 4.20; with HT-29, 4.26.
Take `O=C(NCCCCl)Nc1cccc(S(=O)(=O)Oc2ccc(O)cc2)c1`: the Activity in the assay on Jurkat [10] was 43%; in the assay on Jurkat [11] it was 9%; in the assay with Jurkat [12], 48%. The pIC50 in the assay on M21 is 4.31.
With `CCc1ccccc1NS(=O)(=O)c1ccc(NC(=O)NCCCl)cc1`, the Activity in the assay on Jurkat [13] is given as 16%; with Jurkat [14] it was 41%; in the assay with Jurkat [15], 43%. Further, the figures for the pIC50 in the assay on MCF7, in the assay with M21 and with HT-29 were 4.48, 4.17 and 4.40, respectively.
As for `Cc1ccccc1OS(=O)(=O)c1cccc(NC(=O)NCCCCl)c1`, the Activity in the assay with Jurkat [16] turned out to be 43%; in the assay on Jurkat [17] it was 38%; with Jurkat [18], 19%. Further, the results for the pIC50 in the assay on MCF7, with M21 and with HT-29 were 4.57, 4.54 and 4.68, respectively.
`CCCc1ccccc1OS(=O)(=O)c1cccc(NC(=O)NCCCCl)c1`: the Activity stood at 39% in the assay with Jurkat [19], 52% with Jurkat [20] and 9% in the assay with Jurkat [21]. For the same compound, the pIC50 in the assay on MCF7 is 4.85; with M21, 4.82; with HT-29, 4.85.
